# Tested on: Pseudomonas aeruginosa
# Experiment: Antimicrobial activity against Pseudomonas aeruginosa PAO1 in neutropenic mouse thigh infection model assessed as log reduction in CFU at 100 mg/kg/day, ip bid q12 regime starting 2 hrs after infection measured 24 hrs post start of treatment relative to control
# Type: functional
# Conditions: route intraperitoneal
# In short: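 CD-1 mice made neutropenic with intraperitoneal cyclophosphamide 4 days (150 mg/kg) and 1 day (100 mg/kg) before thigh infection with P. aeruginosa PAO1, target inoculum 5 × 10⁵ CFU. Groups of five dosed ip in 5% dextrose with lactic acid pH 5.0. Vehicle-only group included. Thighs removed 24 h after treatment start, weighed, homogenized and plated on tryptic soy agar, 37 °C overnight. Log CFU/g reduction is relative to starting inoculum.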
structure (smiles),measurement,value
N[C@@H](Cn1c(=O)cnc2ccc(F)cc21)[C@H]1CC[C@H](NCc2ncc3c(n2)NC(=O)CO3)CC1,FC,0.2

# From ChEMBL document CHEMBL3352316, “Optimization of physicochemical properties and safety profile of novel bacterial topoisomerase type II inhibitors (NBTIs) with activity against Pseudomonas aeruginosa” (Bioorg Med Chem, 2014)
